This note sets out measurements from ChEMBL document CHEMBL2177098, “Synthesis and evaluation of novel ¹⁸F labeled 2-pyridinylbenzoxazole and 2-pyridinylbenzothiazole derivatives as ligands for positron emission tomography (PET) imaging of β-amyloid plaques” (J Med Chem, 2012).

Data set [1] has as its system Blood. Description: Drug uptake in ICR mouse blood at 370 kBq/100 ul, iv at 2 mins by gamma-counting analysis. It is filed as ADME, organism-based. The settings on record: in vivo. The method, boiled down: (§1)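 Male ICR mice (5 weeks, about 20 g) got 18F tracer in saline (370 KBq per 100 μL) via tail vein; n = 5 per time point, killed at 2, 10, 30, 60 min. Organs weighed and γ-counted; percent dose per gram wet tissue from comparison with diluted injectate aliquots.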

In data set [2] the test system is Spleen. Description: Drug uptake in ICR mouse spleen at 370 kBq/100 ul, iv at 30 mins by gamma-counting analysis. It is filed as ADME, organism-based. The settings on record: in vivo, 0.5 h. In outline:
as §1

In data set [3] the test system is Stomach. Description: Drug uptake in ICR mouse stomach assessed per organ at 370 kBq/100 ul, iv at 10 mins by gamma-counting analysis. It is filed as ADME, organism-based. Conditions: in vivo. The method, boiled down: (§2)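 Male ICR mice (5 weeks, about 20 g) got 18F tracer in saline (370 KBq per 100 μL) via tail vein; n = 5 per time point, killed at 2, 10, 30, 60 min. Organs removed and γ-counted against diluted injectate; expressed as % injected dose per organ.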

The nature of data set [4]: Displacement of [125I]-IMPY from amyloid beta (1 to 42) fibrils after 2 hrs by gamma-counting analysis. The method, boiled down: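 Competition binding with aggregated Aβ1-42 fibrils and [125I]IMPY (60000−100000 cpm/100 μL) in 0.05% BSA (1 mL total); inhibitors 10⁻⁴−10^−8.5 M in ethanol. Incubated 37 °C for 2 h, then GF/B vacuum filtration with PBS (0.02 M, pH 7.4) washes and γ counting. Three repeats; IC50 converted to Ki by Cheng−Prusoff.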

The test system of data set [5] is Brain. Description: Drug uptake in ICR mouse brain at 370 kBq/100 ul, iv at 10 mins by gamma-counting analysis. Conditions: in vivo. Format: ADME, organism-based. The method, boiled down:
as §1

In the next data set the test system is Lung. Description: Drug uptake in ICR mouse lung at 370 kBq/100 ul, iv at 30 mins by gamma-counting analysis. Conditions: in vivo, 0.5 h. It is filed as ADME, organism-based. The method, boiled down:
as §1

The test system of data set [6] is Bone. The data set is described as follows: Drug uptake in ICR mouse bone at 370 kBq/100 ul, iv at 2 mins by gamma-counting analysis. Format: ADME, organism-based, Bone element. The settings on record: in vivo. In outline: as §1
The test system of data set [7] is Bone. The data set is described as follows: Drug uptake in ICR mouse bone at 370 kBq/100 ul, iv at 10 mins by gamma-counting analysis. Format: ADME, organism-based, Bone element. Conditions: in vivo. The method, boiled down: as §1
Data set [8] has as its system Heart. Description: Drug uptake in ICR mouse heart at 370 kBq/100 ul, iv at 30 mins by gamma-counting analysis. The settings on record: in vivo, 0.5 h. Format: ADME, organism-based. In outline:
as §1

Data set [9] relates to Stomach. The data set is described as follows: Drug uptake in ICR mouse stomach assessed per organ at 370 kBq/100 ul, iv at 30 mins by gamma-counting analysis. It is filed as ADME, organism-based. Conditions: in vivo, 0.5 h. In outline: as §2
Data set [10] concerns Brain. The data set is described as follows: Drug uptake in ICR mouse brain at 370 kBq/100 ul, iv at 2 mins by gamma-counting analysis. It is filed as ADME, organism-based. The settings on record: in vivo. The method, boiled down: as §1
Data set [11] has as its system Kidney. Description: Drug uptake in ICR mouse kidney at 370 kBq/100 ul, iv at 10 mins by gamma-counting analysis. It is filed as ADME, organism-based. The settings on record: in vivo. In outline: as §1
For data set [12], the system named is Blood. The data set is described as follows: Drug uptake in ICR mouse blood at 370 kBq/100 ul, iv at 30 mins by gamma-counting analysis. Conditions: in vivo, 0.5 h. It is filed as ADME, organism-based. The method, boiled down: as §1
Data set [13] concerns Blood. The data set is described as follows: Drug uptake in ICR mouse blood at 370 kBq/100 ul, iv at 60 mins by gamma-counting analysis. The settings on record: in vivo, 1 h. It is filed as ADME, organism-based. The method, boiled down: as §1
Data set [14] has as its system Kidney. The data set is described as follows: Drug uptake in ICR mouse kidney at 370 kBq/100 ul, iv at 60 mins by gamma-counting analysis. It is filed as ADME, organism-based. Conditions: in vivo, 1 h. In outline: as §1
Data set [15] relates to Heart. Description: Drug uptake in ICR mouse heart at 370 kBq/100 ul, iv at 2 mins by gamma-counting analysis. Format: ADME, organism-based. The settings on record: in vivo. The method, boiled down:
as §1

The test system of data set [16] is Liver. The data set is described as follows: Drug uptake in ICR mouse liver at 370 kBq/100 ul, iv at 2 mins by gamma-counting analysis. Format: ADME, organism-based. Conditions: in vivo. In outline: as §1
The test system of a further data set is Intestine. Description: Drug uptake in ICR mouse intestine assessed per organ at 370 kBq/100 ul, iv at 60 mins by gamma-counting analysis. The settings on record: in vivo, 1 h. It is filed as ADME, organism-based. The method, boiled down: as §2
In data set [17] the test system is Spleen. The data set is described as follows: Drug uptake in ICR mouse spleen at 370 kBq/100 ul, iv at 10 mins by gamma-counting analysis. Conditions: in vivo. Format: ADME, organism-based. In outline: as §1
Data set [18] concerns Liver. Description: Drug uptake in ICR mouse liver at 370 kBq/100 ul, iv at 30 mins by gamma-counting analysis. Format: ADME, organism-based. Conditions: in vivo, 0.5 h. The method, boiled down: as §1
Data set [19] relates to Stomach. The data set is described as follows: Drug uptake in ICR mouse stomach assessed per organ at 370 kBq/100 ul, iv at 60 mins by gamma-counting analysis. Format: ADME, organism-based. Conditions: in vivo, 1 h. The method, boiled down: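 Normal male ICR mice (5 weeks, about 20 g) received the ¹⁸F tracer in saline (370 KBq per 100 μL) by tail-vein injection. Groups of n = 5 were killed at 2, 10, 30 and 60 min. Organs were removed, weighed and γ-counted against diluted aliquots of the injectate, giving % dose per gram. Stomach and intestine were expressed per organ. The brain ratio is 2 min/60 min uptake. Values are mean ± SD.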

Data set [20] relates to Stomach. Description: Drug uptake in ICR mouse stomach assessed per organ at 370 kBq/100 ul, iv at 2 mins by gamma-counting analysis. Format: ADME, organism-based. Conditions: in vivo. The method, boiled down: as §2

In the case of `CN(C)c1ccc(-c2nc3cc(OCC[18F])ccc3o2)cn1`, the Drug uptake with Blood [1] came to 3.57 % ID/g; in the data set with Spleen [2] it was 1.6 % ID/g; with Stomach [3], 2.55 %ID; with Brain [5], 3.41 % ID/g; with Lung, 1.85 % ID/g; with Bone [6] it was 2.08 % ID/g. Moreover, the Drug uptake stood at 1.27 % ID/g with Bone [7]; 1.83 % ID/g with Heart [8]; 2.54 %ID in the data set with Stomach [9]; 7.27 % ID/g in the data set with Brain [10]; 3.82 % ID/g in the data set with Kidney [11]; 1.89 % ID/g with Blood [12]. Further, the Drug uptake is recorded as 2.06 % ID/g with Blood [13]; 1.82 % ID/g in the data set on Kidney [14]; 5.95 % ID/g in the data set on Heart [15]; 15.7 % ID/g in the data set with Liver [16]; 37.02 %ID in the data set with Intestine; 2.02 % ID/g in the data set on Spleen [17]. The Drug uptake in the data set with Liver [18] is on record as 4.39 % ID/g; in the data set on Stomach [19] it was 2.79 %ID; in the data set with Stomach [20] it was 2.44 %ID. Further, the Ki (commonly the dissociation constant of the complex between target and ligand, obtained from inhibition or displacement) in data set [4] worked out at 2.7 nM.
